Data reported in ChEMBL document CHEMBL1125226, “Antineoplastic activity of didemnin congeners: nordidemnin and modified chain analogues” (1991).
Converted amounts (≈) assume the structure as drawn.

Legend:
[1] = system: L1210; assay: In vitro cytostatic activity determined on L1210 leukemia cells at 48 hours.; assay type: functional; settings: Mus musculus, L1210, 48 h; read-out: ID50 (the source's name)
Summary of the method: (§1)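 Log-phase L1210 cells were seeded at 0.8 × 10⁵ cells/mL in RPMI 1640 with 20% heat-inactivated horse serum, 2 mmol/L L-glutamine, streptomycin and penicillin. Drugs in ethanol (0.5% final) were tested at several concentrations.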

[2] = system: P388; assay: Antitumor activity against P388 Leukemia from CDF1 female mice (T/C) as median survival time of treated mice (T) over that of control mice (C) at a dose of 0.75 mg/kg/day; assay type: functional, Mus musculus
Summary of the method: (§2)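 CDF1 female mice (BALB/c ♀ × DBA/2 ♂) given 10⁶ P388 cells ip on day 0. Drug in 2% methanol given ip on days 1, 5 and 9, 10 mice per group and more controls. Toxicity is survivors on day 5, with weight change between days 1 and 5. Mortality followed 30 days. T/C% is treated over control median survival (NCI method), significant at ≥125%.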

[3] = system: P388; assay: Antitumor activity against P388 Leukemia from CDF1 female mice as average weight change of animals between day 1 and day 5 after tumor implementation at a dose of 0.75 mg/kg/day; assay type: functional, Mus musculus
Summary of the method: (§3)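 P388 leukemia: CDF1 female mice were inoculated ip with 10⁶ cells on day 0. Treatment in 2% methanol was given ip on days 1, 5 and 9, with 10 mice per group and a larger control group. Body weight was recorded on days 1 and 5 post-implant, and the average change was reported.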

[4] = system: P388; assay: Antitumor activity against P388 Leukemia from CDF1 female mice as Median survival time of treated mice at a dose of 0.75 mg/kg/day; assay type: functional, Mus musculus; summary of the method: as §2
[5] = system: L1210; assay: In vitro cytostatic activity determined on L1210 leukemia cells at 24 hours.; assay type: functional; settings: Mus musculus, L1210, 24 h; read-out: ID50 (the source's name); summary of the method: as §1
[6] = system: P388; assay: Antitumor activity against P388 Leukemia from CDF1 female mice as the number of survivors on day 5 at a dose of 0.75 mg/kg/day; assay type: functional, Mus musculus; summary of the method: as §2
[7] = system: P388; assay: Antitumor activity against P388 Leukemia from CDF1 female mice (T/C) as median survival time of treated mice (T) over that of control mice (C) at a dose of 0.12 mg/kg/day; assay type: functional, Mus musculus; summary of the method: as §2
[8] = system: P388; assay: Antitumor activity against P388 Leukemia from CDF1 female mice as Median survival time of treated mice at a dose of 0.12 mg/kg/day; assay type: functional, Mus musculus; summary of the method: as §2
[9] = system: P388; assay: Antitumor activity against P388 Leukemia from CDF1 female mice as average weight change of animals between day 1 and day 5 after tumor implementation at a dose of 0.12 mg/kg/day; assay type: functional, Mus musculus; summary of the method: as §3

| Compound | IC50 [1] | T/C [2] | Body weight change [3] | median survival time, days [4] | IC50 [5] | Toxicity [6] | T/C [7] | median survival time, days [8] | Body weight change [9] |
| --- | --- | --- | --- | --- | --- | --- | --- | --- | --- |
| COc1ccc(C[C@H]2C(=O)O[C@H](C)[C@H](NC(=O)[C@@H](CC(C)C)N(C)C(=O)C3CCCN3C(=O)[C@H](O)c3ccccc3)C(=O)NC(C(C)C)[C@H](O)CC(=O)O[C@@H](C(C)C)C(=O)[C@H](C)C(=O)N[C@@H](CC(C)C)C(=O)N3CCC[C@H]3C(=O)N2C)cc1 (some centres not stated) | 1.3 ng/mL (≈ 1.12 nM) | 159% | -1.5 g | 19 | 2 ng/mL (≈ 1.72 nM) | 1 | 134% | 16 | 0.2 g |
| COc1ccc(C[C@H]2C(=O)O[C@H](C)C(NC(=O)[C@H](CC(C)C)N(C)C(=O)C3CCCN3C(=O)[C@@H](C)O)C(=O)NC(C(C)C)[C@H](O)CC(=O)O[C@@H](C(C)C)C(=O)[C@H](C)C(=O)N[C@@H](CC(C)C)C(=O)N3CCC[C@H]3C(=O)N2C)cc1 (some centres not stated) | 589 ng/mL (≈ 536 nM) | – | – | – | 1260 ng/mL (≈ 1150 nM) | – | – | – | – |
| CCCCCCCCCCCCCCCC(=O)N1CCCC1C(=O)N(C)[C@H](CC(C)C)C(=O)N[C@@H]1C(=O)NC(C(C)C)[C@H](O)CC(=O)O[C@@H](C(C)C)C(=O)[C@H](C)C(=O)N[C@@H](CC(C)C)C(=O)N2CCC[C@H]2C(=O)N(C)[C@@H](Cc2ccc(OC)cc2)C(=O)O[C@@H]1C (some centres not stated) | > 1000 ng/mL | – | – | – | > 1000 ng/mL | – | – | – | – |
| COc1ccc(C[C@H]2C(=O)O[C@H](C)[C@H](NC(=O)[C@@H](CC(C)C)N(C)C(=O)C3CCCN3C(=O)CCc3ccc(O)cc3)C(=O)NC(C(C)C)[C@H](O)CC(=O)O[C@@H](C(C)C)C(=O)[C@H](C)C(=O)N[C@@H](CC(C)C)C(=O)N3CCC[C@H]3C(=O)N2C)cc1 (some centres not stated) | 1.5 ng/mL (≈ 1.28 nM) | 157% | -1.1 g | 18.7 | 4.8 ng/mL (≈ 4.09 nM) | 1 | 123% | 14.7 | 0.2 g |
